{"data": "Results gathered from unrelated publications", "target": "Leukocyte tyrosine kinase receptor (LTK, Homo sapiens, UniProt P29376)", "note": "Lines come from different studies, so protocols differ."}
{"SMILES": "Cc1ccc(C(=O)Nc2ccc(CN3CCN(C)CC3)c(C(F)(F)F)c2)cc1C#Cc1cnc2cccnn12", "test": "cell-free assay", "setting": "23.5 nM", "quantity": "remaining signal", "result": "82%"}
{"SMILES": "O=C(O)[C@H]1[C@H](Cn2nnc3ccccc3c2=O)CC[C@@H]1C(=O)c1ccc(OCCC2CCOCC2)cc1", "test": "cell-free assay, competition with immobilised ligand", "setting": "1 µM", "quantity": "remaining binding", "result": "100%"}
{"SMILES": "COc1cc2ncnc(Nc3ccc(Oc4ccccc4)cc3C)c2cc1OC", "test": "enzyme activity, inhibitor", "setting": "1 µM", "quantity": "inhibition", "result": "-5%"}
{"SMILES": "O=C(Nc1cnn(-c2csc(C(=O)NC3COC3)c2)c1)Nc1c(F)cccc1Cl", "test": "enzyme activity, inhibitor", "setting": "5 µM", "quantity": "remaining activity", "result": "92.2%"}
{"SMILES": "O=C(Nc1cnc(Oc2ccc(F)cc2)nc1)N1CCc2ncccc2[C@@H]1c1ccc(F)cc1", "test": "cell-free assay, competition with immobilised ligand", "setting": "1 µM", "quantity": "remaining binding", "result": "93%"}
{"SMILES": "Cc1sc(C(=O)NC2COC2)cc1-n1cc(NC(=O)Nc2c(F)cccc2Cl)cn1", "test": "enzyme activity, inhibitor", "setting": "10 µM", "quantity": "remaining activity", "result": "114%"}
{"SMILES": "CC(C)(O)[C@H]1CC[C@H](Nc2ccc3ncc(-c4cccc(C(F)(F)F)c4)n3n2)CC1", "test": "enzyme activity, inhibitor", "setting": "1 µM", "quantity": "remaining activity", "result": "70.5%"}
{"SMILES": "COCCOc1nc(-c2ccc(Cl)nc2)nc2c1CN(C(=O)c1ncn3ccccc13)CC2", "test": "cell-free assay, competition with immobilised ligand", "setting": "0.1 µM", "quantity": "remaining binding", "result": "100%"}
{"SMILES": "COc1cc(Cl)c(C(=O)N[C@@H](CN[C@H]2CC[C@@H](N)CC2)Cc2ccc(C#N)cc2)cc1-c1ccc(CN[C@H](C)c2ccc(C)cc2)o1", "test": "enzyme activity, inhibitor", "setting": "1 µM", "quantity": "remaining activity", "result": "94%"}
{"SMILES": "COc1cc2ncnc(Nc3ccc(Oc4ccccc4)c(C)c3C)c2cc1OC", "test": "enzyme activity, inhibitor", "setting": "1 µM", "quantity": "inhibition", "result": "-2%"}
{"SMILES": "Cc1cc(NC(=O)c2cccc3cc(-c4cccc5[nH]nc(N)c45)ccc23)ccc1F", "test": "enzyme activity, inhibitor", "setting": "0.1 µM", "quantity": "activity vs control", "result": "96%"}
{"SMILES": "CC/C(=N\\NC(=O)NCc1cccc(O)c1)c1ccc(O)c(C)c1O", "test": "enzyme activity, inhibitor", "setting": "0.1 µM", "quantity": "inhibition", "result": "-1.4%"}
{"SMILES": "Cc1cnc(NC2CCOCC2)nc1-n1cnc(C(=O)NC(CN)c2cc(F)cc(Cl)c2)c1 (stereo not shown)", "test": "enzyme activity, inhibitor, radiometric", "setting": "1 µM", "quantity": "remaining activity", "result": "103%"}
{"SMILES": "CCCS(=O)(=O)Nc1ccc(F)c(C(=O)c2c[nH]c3ncc(-c4ccc(Cl)cc4)cc23)c1F", "test": "enzyme activity, inhibitor", "setting": "1 µM", "quantity": "inhibition", "result": "< 10%"}
{"SMILES": "Nc1ncnc2occ(-c3ccc(NC(=O)Nc4cc(C(F)(F)F)ccc4F)cc3)c12", "test": "enzyme activity, inhibitor", "setting": "20 µM", "quantity": "remaining activity", "result": "1.6%"}
{"SMILES": "Cc1ccc(NC(=O)c2ccc(C)c(C(F)(F)F)c2)cc1C#Cc1nn(C2CCC(O)CC2)c2ncnc(N)c12 (stereo not shown)", "test": "cell-free assay", "setting": "10 µM", "quantity": "remaining signal", "result": "73%"}
{"SMILES": "Cc1noc([C@H]2C[C@@H](c3ccc(C(F)(F)F)cc3)CN(C(=O)N3CCS(=O)(=O)C3)C2)n1", "test": "cell-free assay, competition with immobilised ligand", "setting": "1 µM", "quantity": "remaining binding", "result": "100%"}
{"SMILES": "COc1cc2nccc(Oc3ccc(NC(=O)c4c5n(n(-c6ccc(F)cc6)c4=O)CCCC5)cc3)c2cc1OC", "test": "enzyme activity, inhibitor", "setting": "0.1 µM", "quantity": "inhibition", "result": "-10%"}
{"SMILES": "Cc1ccc(C(=O)NCc2ccsc2)cc1C#Cc1cn(C(C)C)c2ncnc(N)c12", "test": "enzyme activity, inhibitor", "setting": "1 µM", "quantity": "activity vs control", "result": "95%"}
